Measured values: ChEMBL document CHEMBL5214993, “Fragment Optimization of Reversible Binding to the Switch II Pocket on KRAS Leads to a Potent, In Vivo Active KRASG12C Inhibitor” (J Med Chem, 2022)
The source made the active and inactive calls. No cut-off for these calls is given here.

Tests used:
[1] = Binding affinity to KRAS G12V/S39C-BIT mutant (unknown origin) assessed as dissociation constant by HSQC NMR spectroscopy analysis; parameters: species or system Homo sapiens
GTPase KRas [2] = target: GTPase KRas (Homo sapiens, UniProt P01116, G12V); assay: Binding affinity to KRAS G12V mutant (unknown origin) assessed as dissociation constant by HSQC NMR spectroscopy analysis
Procedure, shortened: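 KD was fitted from chemical shift perturbations and reported as mean ± SD. Reported as <10 μM when shifts were near saturation at the first point, >2000 μM when dose-responsive but unfittable, and >10,000 μM when there were no shifts at 500 μM.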

GTPase KRas [3] = target: GTPase KRas (Homo sapiens, UniProt P01116, G12D); assay: Binding affinity to KRAS G12D mutant (unknown origin) assessed as dissociation constant by HSQC NMR spectroscopy analysis
[4] = Toxicity in NOG mouse assessed as change in body weight at 40 to 80 mg/kg, ip; type: organism-based; conditions: in vivo, dose 40-80 mg/kg
Procedure, shortened: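 Female NOG mice with subcutaneous NCI-H358 xenografts, randomized at mean 160 mm3 into groups of n = 8. Dosed ip 40 mg/kg once weekly or 40 mg/kg on 2 consecutive days weekly, in 25% HP-γ-CD at 10 mL/kg, with a vehicle control group. Body weight recorded daily.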

LS-513 = assay: cells; conditions: Homo sapiens, LS-513, 120 h
NCI-H358 [5] = assay: Antitumor activity against human NCI-H358 cells xenografted in NOG mouse model assessed as induction of apoptosis at 40 mg/kg, ip administered for 3 days and measured at 6 hrs post last dose; type: functional, organism-based; conditions: time 3.0 day
Procedure, shortened: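 Female NOG mice, 7–8 weeks old, bearing subcutaneous NCI-H358 tumors (5 million cells in Matrigel, right flank), randomized at mean 180 mm3, n = 5 per group and time point. […] Tumors frozen 6 h after last dose; cleaved caspase 3 measured in tumor lysates.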

cells = conditions: Homo sapiens, GP2d, 120 h
NCI-H358 [6] = assay: Antiproliferative activity against human NCI-H358 cells harboring KRAS G12C mutant incubated for 3 days by celltiter glo luminescent assay; type: functional, cell-based; conditions: NCI-H358, 72 h
NCI-H358 [7] = assay: Antiproliferative activity against human NCI-H358; type: functional, cell-based
[8] = system: GTPase KRas (Homo sapiens), P01116 [G12C]
GTPase KRas [9] = target: GTPase KRas (Homo sapiens, UniProt P01116, G12C)
SOS1-KRAS = SOS1-KRAS (Homo sapiens, UniProt P01116, G12C)
Sequence of SOS1-KRAS (P01116 whole entry G12C, looked up): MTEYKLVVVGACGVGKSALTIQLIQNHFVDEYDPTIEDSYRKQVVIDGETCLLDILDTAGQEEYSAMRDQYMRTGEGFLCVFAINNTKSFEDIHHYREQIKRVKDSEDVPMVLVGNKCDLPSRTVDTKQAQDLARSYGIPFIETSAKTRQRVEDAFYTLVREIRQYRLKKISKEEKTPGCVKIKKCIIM

Sequence of GTPase KRas (Homo sapiens, UniProt P01116, G12V) (P01116 whole entry G12V): as the sequence (P01116 whole entry G12C, looked up) above, with C12V counted along it
Sequence of GTPase KRas (Homo sapiens), P01116 [G12C] (P01116 whole entry G12C): as the sequence (P01116 whole entry G12C, looked up) above
Sequence of GTPase KRas (Homo sapiens, UniProt P01116, G12C) (P01116 whole entry G12C): as the sequence (P01116 whole entry G12C, looked up) above
Sequence of GTPase KRas (Homo sapiens, UniProt P01116, G12D) (P01116 whole entry G12D): as the sequence (P01116 whole entry G12C, looked up) above, with C12D counted along it

SMILES | Kd [1] [µM] | Kd (GTPase KRas [2]) [µM] | further results
N#Cc1c(N)sc2c1CCCC2 | 116 | – | –
N#Cc1c(N)sc2ccccc12 | 297 | – | –
CNC(=O)C1(C)CCCc2sc(N)c(C#N)c21 (stereo not given) | – | > 2000 | –
Nc1nc2c(s1)CCCC2 | 715 | – | –
C[C@]1(c2nc(-c3cccc(N)c3)no2)CCCc2sc(N)c(C#N)c21 | – | < 10 | Kd (GTPase KRas [3]): > 2000 µM
COC(=O)c1c(N)sc2c1CCCC2 | > 10000 | – | –
C=CC(=O)N1CCN(c2cc(-c3noc([C@@]4(C)CCCc5sc(N)c(C#N)c54)n3)nc(N3CCN(C)C[C@@H]3C)c2)CC1 | – | – | Activity [4]: Toxic; EC50 (LS-513): > 4 µM; Activity (NCI-H358 [5]): Active; EC50 (cells): > 4 µM; EC50 (NCI-H358 [6]): 0.026 µM
CN(C)c1cccc2cccc(Cl)c12 | > 10000 | – | –
CC1(C(=O)Nc2ccccc2)CCCc2sc(N)c(C#N)c21 (stereo not given) | – | 1180 | –
C=CC(=O)N1CCN(c2nc(=O)n(-c3c(C)ccnc3C(C)C)c3nc(-c4c(O)cccc4F)c(F)cc23)[C@@H](C)C1 [SOTORASIB] | – | – | EC50 (NCI-H358 [6]): 0.0064 µM; EC50 (NCI-H358 [7]): 0.006 µM
CC1CCCc2sc(N)c(C#N)c21 (stereo not given) | 21 | – | –
N#Cc1csc2c1CCCC2 | > 2000 | – | –
N#Cc1c(N)sc2c1C(C(=O)Nc1ccccc1)CCC2 (stereo not given) | – | 1270 | –
Nc1nc2c(C(F)(F)F)cccc2s1 | 1220 | – | –
N#Cc1c(N)sc2c1CCC2 | 193 | – | –
Cc1noc(C2(C)CCCc3sc(N)c(C#N)c32)n1 (stereo not given) | – | 20 | –
N#Cc1ccsc1N | > 10000 | – | –
C[C@]1(c2nc(-c3ccc(N)cc3)no2)CCCc2sc(N)c(C#N)c21 | – | < 10 | Kd (GTPase KRas [3]): > 2000 µM
CC1(C(=O)O)CCCc2sc(N)c(C#N)c21 (stereo not given) | – | 1160 | –
CCc1c(C)sc(N)c1C#N | 143 | – | –
N#Cc1c(N)sc2c1CCCCC2 | 162 | – | –
C=CC(=O)N1CCN(c2cccc(-c3noc([C@@]4(C)CCCc5sc(N)c(C#N)c54)n3)c2)CC1 | – | – | Kinact [8]: 0.3 h⁻¹; Ki (GTPase KRas [9]): 7.5 µM; IC50 (SOS1-KRAS): 3.29 µM
Oc1cccc(F)c1-c1ncccc1F | > 10000 | – | –
C=CC(=O)Nc1cccc(-c2noc([C@@]3(C)CCCc4sc(N)c(C#N)c43)n2)c1 | – | – | Kinact [8]: 1.1 h⁻¹; Ki (GTPase KRas [9]): 8.6 µM; IC50 (SOS1-KRAS): > 10 µM
CC1(C)CCCc2sc(N)c(C#N)c21 | < 10 | 15 | –
C=CC(=O)Nc1ccc(-c2noc([C@@]3(C)CCCc4sc(N)c(C#N)c43)n2)cc1 | – | – | Kinact [8]: 0.7 h⁻¹; Ki (GTPase KRas [9]): 24.1 µM; IC50 (SOS1-KRAS): > 10 µM
